# Measurements: ChEMBL document CHEMBL1123488, “Agents for the treatment of brain edema. 2. [(2,3,9,9a-Tetrahydro-3-oxo-9a-substituted-1H-fluoren-7-yl)oxy]+ ++alkanoi c acids and some of their analogues” (J Med Chem, 1986)
# Tests used:
# [1] = % distribution in octanol versus pH7.4 buffer; format: physicochemical; conditions: pH 7.4
# [2] = Dissociation constant (pKa) (determined in 30% EtOH); format: physicochemical
# [3] = organism: Felis catus; assay: In vitro concentration required for 50% inhibition of swelling of cat cerebrocortical slices; format: functional; conditions: read-out: I50
# How it was run: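 Cat cortical slices were weighed and incubated 60 min at 22 °C in 27 mM K+ medium, with HCO3- added for the last 40 min and inhibitor present throughout. Swelling = (final − initial wet weight)/initial wet weight × 100. The HCO3−-dependent increment was taken as the target. I50 is the molarity giving 50% inhibition, read from the concentration–response curve.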
Distribution [1],pKa [2],IC50 ([3]; Felis catus),IC50 [3],Structure (SMILES)
49%,4.3,100 nM,–,CCCC12CCC(=O)C=C1c1c(cc(OCC(=O)O)c(C)c1C)C2 (configuration not stated)
95%,4.1,100 nM,–,CCCC12CCC(C(C)=O)=C1c1c(cc(OCC(=O)O)c(Cl)c1Cl)C2 (configuration not stated)
98%,3.5,> 10 nM,–,CCCCC12CCC(=O)C=C1c1c(cc(OCC(=O)O)c(Cl)c1Cl)C2 (configuration not stated)
79%,3.7,> 10 nM,–,CCC12C=CC(=O)C=C1c1c(cc(OCC(=O)O)c(Cl)c1Cl)C2 (configuration not stated)
> 99.9%,3.32,0.1 nM,–,CCC12CCC(=O)C=C1c1c(cc(OCC(=O)OCc3cccnc3)c(Cl)c1Cl)C2 (configuration not stated)
99.2%,3.7,> 10000 nM,–,CCC12CCC(=O)C=C1c1c(cc(OCCCC(=O)O)c(Cl)c1Cl)C2 (configuration not stated)
81%,3.6,–,30000 nM,CCC12CCC(=O)C=C1c1c(cc(OCC(=O)O)c(Cl)c1Cl)C2 (stereo in doubt; (-)-5b)
99.5%,–,20 nM,–,CCC12CCC(=O)C=C1c1c(cc(OCC(=O)OC)c(Cl)c1Cl)C2 (configuration not stated)
> 99.8%,–,–,0.2 nM,CCOC(=O)COc1cc2c(c(Cl)c1Cl)C1=CC(=O)CCC1(CC)C2 (stereo in doubt; 16b-1)
> 99.9%,3.4,0.04 nM,–,"CCCC12CCC(=O)C=C1c1c(cc(OCC(=O)OC(CC)(CC)C(=O)O)c(Cl)c1Cl)C2 (single isomer, unassigned; (+))"
91%,3.8,6 nM,–,CCC12CCC(=O)C=C1c1c(cc(OCC(=O)OCC(=O)O)c(Cl)c1Cl)C2 (stereo in doubt; 16b-8)
99.7%,–,1000 nM,–,CCC12CCC(=O)C=C1c1c(cc(OCC(=O)OCC3CCC(CO)O3)c(Cl)c1Cl)C2 (configuration not stated)
99.7%,3.9,> 100 nM,–,CCCC12CCC(=O)C=C1c1c(cc(OCC(=O)NN(C)C)c(Cl)c1Cl)C2 (configuration not stated)
> 99.9%,–,1 nM,–,CCC12CCC(=O)C=C1c1c(cc(OCC(=O)OCC(C)=O)c(Cl)c1Cl)C2 (configuration not stated)
96%,–,–,0.5 nM,CCC12CCC(=O)C=C1c1c(cc(OCC(=O)OC(C)(C)C(=O)O)c(Cl)c1Cl)C2 (stereo in doubt; (+)-16b-9)
98%,3.5,> 100 nM,–,CCCC12CCC(=O)C(C)=C1c1c(cc(OCC(=O)O)c(Cl)c1Cl)C2 (configuration not stated)
95%,3.72,> 100 nM,–,CCC12CCC(=O)C=C1c1c(cc(OCc3nn[nH]n3)c(Cl)c1Cl)C2 (configuration not stated)
89%,3.83,> 100 nM,–,CC(C)C12CCC(=O)C=C1c1c(cc(OCC(=O)O)c(Cl)c1Cl)C2 (configuration not stated)
99.9%,–,> 10 nM,–,CCC12CCC(=O)C=C1c1c(cc(OCC(=O)OCC3COC(C)(C)O3)c(Cl)c1Cl)C2 (configuration not stated)

Distribution [1],pKa [2],IC50 ([3]; Felis catus),IC50 [3],Structure (SMILES)
–,–,–,> 10000 nM,"CCOC(=O)COc1cc2c(c(Cl)c1Cl)C1=CC(=O)CCC1(CC)C2 (single isomer, unassigned; (-))"
> 99.9%,–,–,0.1 nM,"CCOC(=O)COc1cc2c(c(Cl)c1Cl)C1=CC(=O)CCC1(CC)C2 (single isomer, unassigned; (+))"
99%,4.7,> 1000 nM,–,CCCC12CCC(=O)C=C1c1c(cc(SCC(=O)O)c(Cl)c1Cl)C2 (configuration not stated)
83%,–,–,3 nM,CCC12CCC(=O)C=C1c1c(cc(OCC(=O)OCC(=O)O)c(Cl)c1Cl)C2 (stereo in doubt; (+)-16b-8)
99.8%,3.7,3 nM,–,CCCC12CCC(=O)C=C1c1c(cc(OCCCC(=O)O)c(Cl)c1Cl)C2 (configuration not stated)
95%,3.8,1 nM,–,CCC12CCC(=O)C=C1c1c(cc(OCC(=O)OC(C)(C)C(=O)O)c(Cl)c1Cl)C2 (stereo in doubt; 16b-9)
> 99.9%,–,0.002 nM,–,CCCC12CCC(=O)C=C1c1c(cc(OCC(=O)OC)c(Cl)c1Cl)C2 (configuration not stated)
99.7%,7.7,> 1000 nM,–,CCCC12CCC(=O)C=C1c1c(cc(OCC(=O)NCCN(C)C)c(Cl)c1Cl)C2 (configuration not stated)
97%,3.83,1 nM,–,O=C(O)COc1cc2c(c(Cl)c1Cl)C1=CC(=O)CCC1(C1CCCC1)C2 (configuration not stated)
99.3%,–,0.7 nM,–,CCC12CCC(=O)C=C1c1c(cc(OCC(=O)OCCCO)c(Cl)c1Cl)C2 (configuration not stated)
70%,3.5,> 10 nM,–,C=CC12CCC(=O)C=C1c1c(cc(OCC(=O)O)c(Cl)c1Cl)C2 (configuration not stated)
98%,3.8,0.004 nM,–,"CCCC12CCC(=O)C=C1c1c(cc(OCC(=O)OC(C)(C)C(=O)O)c(Cl)c1Cl)C2 (single isomer, unassigned; (+))"
62%,3.75,10 nM,–,CC12CCC(=O)C=C1c1c(cc(OCC(=O)O)c(Cl)c1Cl)C2 (configuration not stated)
–,–,–,10 nM,"CCC12CCC(=O)C=C1c1c(cc(OCC(=O)O)c(Cl)c1Cl)C2 (single isomer, unassigned; (+))"
88%,3.84,100 nM,–,CCCC12CC(=O)C=C1c1c(cc(OCC(=O)O)c(Cl)c1Cl)C2 (configuration not stated)
49%,4.05,50 nM,–,CCCC12CCC(=O)C=C1c1ccc(OCC(=O)O)cc1C2 (configuration not stated)
11%,6.18,> 10000 nM,–,"CCCC12CCC(=O)C=C1c1c(cc(O)c(Cl)c1Cl)C2 (single isomer, unassigned; (+))"
–,–,–,30 nM,CCC12CCC(=O)C=C1c1c(cc(OCC(=O)O)c(Cl)c1Cl)C2 (stereo in doubt; 5b)
98.6%,5.08,> 10 nM,–,CCC12CCC(=O)C=C1c1c(cc(OCC(=O)OCCN3CCOCC3)c(Cl)c1Cl)C2 (configuration not stated)

Structure (SMILES),Distribution [1],pKa [2],IC50 ([3]; Felis catus),IC50 [3]
CCCC12CCC(=O)C=C1c1c(cc(OCC(=O)O)c(Cl)c1Cl)C2 (stereo in doubt; 5c),93%,3.6,–,0.04 nM
"CCCC12CCC(=O)C=C1c1c(cc(OCC(=O)O)c(Cl)c1Cl)C2 (single isomer, unassigned; (-))",–,–,–,10000 nM
